A short description of series [1]: folding enthalpy; higher = less favourable; fluorescence melt of hairpins on a sequencing array, two-state fit. The conditions noted are these: sodium 0.088 M. The method in brief: (§1)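 Folding enthalpy and melting temperature were estimated with bootstrapped two-state fits and combined across four replicates by inverse-variance weighting, with fitted temperatures raised by 9.35 °C to match UV melts. The data were Cy3 fluorescence of library hairpins, with annealed Cy3 and quencher oligos, on a sequenced MiSeq flow cell in 50 mM Na-HEPES pH 8.0, 25 mM NaCl, imaged in 2.5 °C steps up to 60 °C and normalised to pre-quench Cy3 and control constructs.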

Series [2] is described as follows: melting temperature; fluorescence melt of hairpins on a sequencing array, two-state fit, raised by 9.35 °C to match UV melts. The conditions noted are these: sodium 0.088 M. Put shortly: as §1

As to TGTGAGAAATCACA (((((....))))), in series [1], the folding enthalpy was -18.3 kcal/mol. Moreover, the Tm in series [2] was determined as 38.9 °C.

Turning to TGTGTGAAAACACA (((((....))))), in series [1], the folding enthalpy was -20 kcal/mol. In addition, in series [2], the Tm worked out at 49 °C.

Consider TGTTCGAAAGAACA (((((....))))), for which, in series [1], the folding enthalpy is -17.1 kcal/mol. The Tm in series [2] was found to be 52.3 °C.

On to TTAGCGAAAGCTAA (((((....))))), for which the folding enthalpy in series [1] is -16.2 kcal/mol. The Tm in series [2] stood at 51.2 °C.

As for TTCGTGAAAACGAA (((((....))))), the folding enthalpy in series [1] is -20.2 kcal/mol. Besides, the Tm in series [2] worked out at 46.4 °C.

With TTCTCGAAAGAGAA (((((....))))), the folding enthalpy in series [1] was -15.2 kcal/mol. Further, in series [2], the Tm stood at 49.1 °C.

Consider TTGGTGAAAACCAA (((((....))))), for which the folding enthalpy in series [1] is -15.8 kcal/mol. The Tm in series [2] was 44.8 °C.

For TTGTGGAAACACAA (((((....))))), the folding enthalpy in series [1] is -19.7 kcal/mol. In addition, the Tm in series [2] stood at 40.4 °C.

On to TTTGGGAAACCAAA (((((....))))), for which, in series [1], the folding enthalpy is -13.6 kcal/mol. For the same sequence, the Tm in series [2] came out at 38.2 °C.

Values taken from the array DNA melting data of Ke et al. (doi:10.1101/2024.01.08.574731).
